ABHD5-PLIN5 inh = ABHD5-PLIN5 interaction inhibitors, primary screen, cell lysate, split luciferase complementation, luminescence. Perilipin-5 (Homo sapiens) + 1-acylglycerol-3-phosphate O-acyltransferase ABHD5 (Homo …. Split G. princeps luciferase complementation, 4 h. inhibition, % at 4 µM. actives 0.78% (n = 360,000);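 active = inhibition above the mean inhibition across every tested compound plus 3 SD, cut at about 22% in these data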
Rpn11 inh = Rpn11 (PSMD14) deubiquitinase inhibitors, primary screen, biochemical, fluorescence polarization, uHTS; 26S proteasome non-ATPase regulatory subunit 14 (Homo sapiens), O00487; human 26S proteasome, Ub4-pepOG fluorescence polarization; 20S core pre-blocked with epoxomicin; actives 0.59% (n = 360,000); inhibition, % at 20 µM;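 active = inhibition at 20 µM, scaled to each plate's controls, above about 33%, limit read from the data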
Target sequence (O00487 whole entry, looked up): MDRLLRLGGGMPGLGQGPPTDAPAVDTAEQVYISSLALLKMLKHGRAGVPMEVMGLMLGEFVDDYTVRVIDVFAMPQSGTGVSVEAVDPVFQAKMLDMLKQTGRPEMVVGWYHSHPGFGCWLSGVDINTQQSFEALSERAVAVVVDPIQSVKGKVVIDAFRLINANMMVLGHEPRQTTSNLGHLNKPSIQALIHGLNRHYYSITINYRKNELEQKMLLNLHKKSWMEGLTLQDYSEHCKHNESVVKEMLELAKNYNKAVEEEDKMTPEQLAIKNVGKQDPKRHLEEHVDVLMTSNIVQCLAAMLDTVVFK
Rin1 Abl inh = inhibitors of Rin1-Abl protein binding, primary screen, biochemical, TR-FRET; inhibition, % at 7.35 µM; actives 0.4% (n = 360,000); Tyrosine-protein kinase ABL1 (Homo sapiens) + Ras and Rab interactor 1 (Homo sapiens), …; in the data active = inhibition above about 5%, passing the limit was not always enough
NadD block = inhibitors of S. aureus NadD, primary screen, biochemical, colorimetric, uHTS | Nicotinate-nucleotide adenylyltransferase NadD (Staphylococcus aureus N315) | actives 0.78% (n = 360,000) | AID 602399, 2012 | purified NadD enzyme, colorimetric absorbance read-out | inhibition, % at 20 µM; in the data active = inhibition above about 26%
Xi reactivation = activators of inactive X chromosome reactivation, primary screen, imaging, XiGFP fibroblasts, GFP high-content imaging, set 2. XiGFP mouse fibroblasts, % GFP-positive cells imaging, 3 d; cells co-treated with 5-aza-dC sensitizer; scaled so ellipticine positive control = 100%. activation, % at 7.58 µM. actives 0.055% (n = 360,000). AID 743238, 2013;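 active = mean normalized replicate activation at least 10% and every replicate at or above 10%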
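System: XiGFP fibroblasts, SV40-immortalized. Medium: DMEM plus 5-aza-dC sensitizer. Doses: single point. Timing: 3 d treatment, 15 min room-temperature fixation. Control set: ellipticine 6 µM.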
Rpn11 confirm = Rpn11 (PSMD14) deubiquitinase inhibitors, confirmation, biochemical, fluorescence polarization, single concentration. shares compounds with Rpn11 inh. purified human 26S proteasome, Ub4-pepOG fluorescence polarization; proteasome pretreated with epoxomicin. inhibition, % at 20 µM. actives 29% (n = 1,900)
MMP-2 counter = MMP-2 enzyme inhibition, confirmation, counter-screen for RPN11 inhibitor project, biochemical, fluorescence, single concentration | actives 4% (n = 1,900) | shares compounds with Rpn11 inh | inhibition, % at 20 µM | recombinant MMP-2, FRET peptide cleavage fluorescence;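 also: human MMP-2 activated beforehand with APMA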
Thrombin inh = bovine thrombin protease inhibition, confirmation, counter-screen for Rpn11 inhibitor project, biochemical, fluorescence polarization, single concentration; shares compounds with Rpn11 inh; bovine thrombin cleavage of Ub4-pepOG; inhibition, % at 20 µM; actives 13% (n = 1,900); AID 602333, 2012;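 active = mean inhibition at least 40% at 20 µM, or signal 3 deviations below plate average, so some actives read negative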
Large screens that a line does not name were inactive (follow-up assays come after a bar, where shown). Sampled rows, rich in hits. Any-hit rate of the full collection: about 1.9%. Rule as the data show it, unless noted: active = inhibition above about 40%; inactive = the rest.

CCOC(=O)C1CCCN(C(=O)c2ccc(Cl)cc2)C1 (stereo not drawn)	none
CC(C)C#Cc1ccc2c(c1)O[C@@H](CN(C)C(=O)C1CCCCC1)[C@@H](C)CN([C@@H](C)CO)S2(=O)=O	none (no result: ABHD5-PLIN5 inh, Rpn11 inh, Rin1 Abl inh, NadD block)
CCc1ccc(-n2c(O)c(C=NCCN(CC)CC)c(=O)[nH]c2=O)cc1	Rpn11 inh 75 (no result: Xi reactivation) | Rpn11 confirm inactive | MMP-2 counter inactive | Thrombin inh inactive
COc1ccc(C2=NC(=O)NC2c2ccc(OC)cc2)cc1 (stereo not drawn)	Rpn11 inh 39 | Rpn11 confirm inactive | MMP-2 counter inactive | Thrombin inh inactive
COc1cccc(CN2CC3(CCN(Cc4ccccn4)CC3)c3c([nH]c4cc(OC)ccc34)[C@@H]2CO)c1	none (no result: ABHD5-PLIN5 inh, Rpn11 inh, Rin1 Abl inh, NadD block)
C=CCN=C1S/C(=C\c2ccc(N(C)C)cc2)C(=O)N1CC=C	Rpn11 inh 92 | Rpn11 confirm inactive | MMP-2 counter inactive | Thrombin inh inactive
Cc1ccc(-c2nn(-c3cccc(F)c3)cc2CNCc2cccnc2)o1	Rpn11 inh 48 | Rpn11 confirm inactive | MMP-2 counter inactive | Thrombin inh inactive
O=c1[nH]c(=S)[nH]c2c1C(c1ccc(Br)cc1)c1c([nH]c(=S)[nH]c1=O)O2	Rpn11 inh 141 | Rpn11 confirm 49 | MMP-2 counter inactive | Thrombin inh inactive
CC12CCC(=O)N1C(C(=O)N1CCN(S(=O)(=O)c3ccccc3F)CC1)CS2 (stereo not drawn)	none
COc1ccccc1CCC(=O)N(Cc1ccccc1)c1c(N)n(Cc2ccccc2)c(=O)[nH]c1=O	none
Cc1ccnc2nc(C(=O)Nc3ccc(N4CCOCC4)cc3)nn12	Rpn11 inh 133 (no result: Xi reactivation) | Rpn11 confirm inactive | MMP-2 counter inactive | Thrombin inh inactive
COCCCn1c(=NC(=O)c2ccccc2)c(C#N)cc2c(=O)n3cccc(C)c3nc21	none
Cc1ccc(CCNC(=O)c2coc3nc4ccccc4nc23)cc1	Rpn11 inh 41 (no result: Xi reactivation) | Rpn11 confirm inactive | MMP-2 counter inactive | Thrombin inh inactive
O=C(C[C@H]1C=C[C@H](NC(=O)c2ccccc2)[C@@H](CO)O1)NCc1ccc(Oc2ccccc2)cc1	none (no result: ABHD5-PLIN5 inh, Rpn11 inh, Rin1 Abl inh, NadD block)
COc1ccc(S(=O)(=O)N2CC[C@H]3[C@@H](CO)N(C)c4ccc(C5=CCCCC5)cc4[C@H]32)cc1	none (no result: ABHD5-PLIN5 inh, Rpn11 inh, Rin1 Abl inh, NadD block)
Cc1cc(C)c2c(N)c(C(=O)N/N=C/c3cccs3)sc2n1	Rpn11 inh 95 | Rpn11 confirm 58 | MMP-2 counter inactive | Thrombin inh 41
Cc1ccc(/C=C(\C#N)C(=O)Nc2c(C)cccc2C)s1	Rpn11 inh 85 (no result: Xi reactivation) | Rpn11 confirm 96 | MMP-2 counter inactive | Thrombin inh 80
COc1ccc(S(=O)(=O)Nc2cccc3c2O[C@H](CN(C)Cc2ccc(C(=O)O)cc2)[C@H](C)CN([C@@H](C)CO)C3=O)cc1	none (no result: ABHD5-PLIN5 inh, Rpn11 inh, Rin1 Abl inh, NadD block)
O=C(CCC(=O)Nc1ccccc1Cl)NNC(=O)c1ccco1	Rpn11 inh 48 | Rpn11 confirm inactive | MMP-2 counter inactive | Thrombin inh inactive
COC(=O)c1[nH]c2ccc(C)cc2c1NC(=O)CN1CCCc2ccccc21	Rpn11 inh 66 (no result: Xi reactivation) | Rpn11 confirm 48 | MMP-2 counter inactive | Thrombin inh inactive
CCC(=O)Nc1ccc2c(c1)C(=O)N(C)C[C@@H](OC)[C@H](C)CN(Cc1cncnc1)[C@@H](C)CO2	none (no result: ABHD5-PLIN5 inh, Rpn11 inh, Rin1 Abl inh, NadD block)
OC[C@H]1O[C@@H](n2cnc3c(Nc4ccccc4)ncnc32)[C@H](O)[C@@H]1O	none
O=C(N/C(=N\O)c1ccccc1)Nc1ccc(Cl)cc1	Rpn11 inh 37 (no result: Xi reactivation) | Rpn11 confirm inactive | MMP-2 counter inactive | Thrombin inh inactive
COc1ccc(C(C(=O)NCc2ccccc2)N(C(=O)c2snc(C(N)=O)c2N)C2CCCC2)cc1 (stereo not drawn)	none
COc1ccc(NC(=O)N(C)C[C@H]2OCCCC[C@H](C)Oc3ccc(NC(=O)C4CCCCC4)cc3C(=O)N([C@H](C)CO)C[C@H]2C)cc1	none (no result: ABHD5-PLIN5 inh, Rpn11 inh, Rin1 Abl inh, NadD block)
CCc1c(O)nc(SCC(=O)Nc2ccc(C)cc2)n(C2CCCCC2)c1=O	Rpn11 inh 85 (no result: Xi reactivation) | Rpn11 confirm 42 | MMP-2 counter inactive | Thrombin inh inactive
CCOc1ccc2nc(NC(=O)Cn3[nH]c(=O)c4ccccc4c3=O)sc2c1	Rpn11 inh 68 | Rpn11 confirm 56 | MMP-2 counter inactive | Thrombin inh inactive
CCC1=[N+](CC(=O)c2ccc(C)cc2)CCn2cccc21	Rpn11 inh 75 | Rpn11 confirm inactive | MMP-2 counter inactive | Thrombin inh inactive
COCCCn1c(SCC(=O)Nc2ccc(C)cc2)nc2ccccc2c1=O	none
COc1nc(N)c(S(=O)(=O)c2ccccc2)cc1C#N	Rpn11 inh 54 (no result: Xi reactivation) | Rpn11 confirm inactive | MMP-2 counter inactive | Thrombin inh inactive
CC[n+]1c(/C=C2/C=C(C)CC(C)C2)sc2ccccc21 (stereo not drawn)	none
N#C/C(=C\c1ccc(Cl)cc1)C(=O)Nc1cccnc1	Rpn11 inh 91 | Rpn11 confirm inactive | MMP-2 counter inactive | Thrombin inh inactive
CC(Nc1ccc(Br)cn1)c1cc(Cl)ccc1O (stereo not drawn)	Rpn11 inh 73 (no result: Xi reactivation) | Rpn11 confirm inactive | MMP-2 counter inactive | Thrombin inh inactive
O=S(=O)(c1ccccc1)N1CCN(S(=O)(=O)c2ccccc2)C1	none (no result: Xi reactivation)
COc1ccc2c3c(n(C)c2c1)[C@H](CO)N(Cc1ccccc1)CC31CCN(S(=O)(=O)c2ccc(C)cc2)CC1	none (no result: ABHD5-PLIN5 inh, Rpn11 inh, Rin1 Abl inh, NadD block)
CC1=Nc2ccc(C)cc2/C1=C/c1c(N)n2oc(C)cc2nc1=O	Rpn11 inh 70 | Rpn11 confirm 59 | MMP-2 counter inactive | Thrombin inh inactive
CCN1CCc2c(sc(NC(=O)c3cc4ccccc4cc3OC)c2C(N)=O)C1	Rpn11 inh 72 | Rpn11 confirm 75 | MMP-2 counter inactive | Thrombin inh inactive
Nc1ccc2ccc(O)cc2c1	none
O=C(O)CCCCCCCCCCC1CCC(O)C1O (stereo not drawn)	none
O=C(CC1CC1)N1[C@H](CO)[C@@H](c2ccccc2)C12CN(Cc1ccccc1F)C2	none (no result: ABHD5-PLIN5 inh, Rpn11 inh, Rin1 Abl inh, NadD block)
COc1cccc(C(=O)CN2C(=O)C(C)(C)Oc3ccc(C(=O)N4CCCCCC4)cc32)c1	Rpn11 inh 163 (no result: Xi reactivation) | Rpn11 confirm inactive | MMP-2 counter inactive | Thrombin inh inactive
O=C(NCc1ccc(F)cc1)c1cccc2c1C(=O)c1ccc(N3CCOCC3)cc1S2(=O)=O	Rpn11 inh 45 | Rpn11 confirm 54 | MMP-2 counter inactive | Thrombin inh inactive

Screens: PubChem BioAssay, several laboratories
